High-throughput results (PubChem BioAssay)
Sampled rows, rich in hits. Any-hit rate of the full collection: about 1%.
LYPLA2 counter: LYPLA2 (human) inhibition in PME1 counter-screen | actives 0.38% (n = 320,000) | AID 2177 | inhibition, % at 5.9 µM | recombinant LYPLA2, FP-Rh probe fluorescence polarization;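 active means inhibition above the screen-wide mean plus 3 SD, limit set per campaign, cut at about 26% in these data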
LYPLA1 inh: blocks human lysophospholipase 1, a PME1 counter-screen | inhibition, % at 5.9 µM | actives 0.16% (n = 320,000) | recombinant LYPLA1, FP-Rh probe fluorescence polarization | AID 2174 | O75608;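 active means inhibition above the mean of all tested compounds plus 3 SD, set per campaign, cut at about 14% in these data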;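 further: inhibitors block serine hydrolase probe labeling of LYPLA1 so polarization falls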
PREPL inh: inhibits the human prolyl oligopeptidase-like enzyme. Q4J6C6. recombinant PREPL, fluorescence polarization activity-based probe. inhibition, % at 5.96 µM. actives 0.68% (n = 320,000). AID 2751
proCasp7 act: counter-screen: procaspase-7 (human) activation; P55210; recombinant procaspase-7, Ac-DEVD-pNA absorbance 405 nm; D23A/D198A/D206A triple mutant, cannot self-cleave; scale: DMSO 0, 5 µM enzyme 100; activation, % at 8.5 µM; actives 0.093% (n = 330,000); AID 463210;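 active means percent activation above the screen-wide mean plus 3 SD, cut at about 25% in these data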
Target sequence (P55210 whole entry D23A/D198A/D206A): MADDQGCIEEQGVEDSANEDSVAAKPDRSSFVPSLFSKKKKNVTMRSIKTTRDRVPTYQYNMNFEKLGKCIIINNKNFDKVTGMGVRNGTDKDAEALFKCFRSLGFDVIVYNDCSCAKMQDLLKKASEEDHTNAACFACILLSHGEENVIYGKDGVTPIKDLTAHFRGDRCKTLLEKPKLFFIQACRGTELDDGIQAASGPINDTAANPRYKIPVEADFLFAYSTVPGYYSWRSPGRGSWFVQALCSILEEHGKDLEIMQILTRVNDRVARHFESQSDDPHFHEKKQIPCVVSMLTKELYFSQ
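System: Uncleavable procaspase-7 mutant enzyme; Amount: 2 µM procaspase-7 mutant as dispensed; Schedule: 1 h compound preincubation, 2 h substrate cleavage, 25 °C; Measured by: 405 nm absorbance of p-nitroaniline; Evaluation: percent activation from buffer-corrected 0–120 min absorbance change; Control set: low DMSO alone, high DMSO plus 5 µM PC-7.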
procasp3 activ: procaspase-3 (human) activation | recombinant procaspase-3 D3A, Ac-DEVD-pNA absorbance 405 nm | actives 0.11% (n = 330,000) | P42574 | activation, % at 8.5 µM;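 active means activation above the mean of all tested compounds plus 3 SD, cut at about 21% in these data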
Target sequence (P42574 whole entry D9A/D28A/D175A): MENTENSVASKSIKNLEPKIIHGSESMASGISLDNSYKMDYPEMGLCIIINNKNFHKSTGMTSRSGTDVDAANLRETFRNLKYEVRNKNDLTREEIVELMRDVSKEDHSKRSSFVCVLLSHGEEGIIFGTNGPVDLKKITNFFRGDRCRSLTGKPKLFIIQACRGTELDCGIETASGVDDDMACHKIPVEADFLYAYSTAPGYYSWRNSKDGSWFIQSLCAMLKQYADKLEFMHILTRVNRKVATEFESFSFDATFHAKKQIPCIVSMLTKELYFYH
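material = Procaspase-3 D3A mutant | probe or stimulus = Ac-DEVD-pNA | compound = single dose, 8.5 µM nominal compound, 0.8% DMSO | timing = 1 h preincubation, 2 h reaction | measured by = 405 nm absorbance of p-nitroaniline, reads at 0 and 120 min | benchmarks = DMSO-only low control, 5 µM PC-3 D3A high control | repeats = singlicate, each compound tested once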
LYPLA1 conf: LYPLA1 (human) inhibition, confirmation counter-screen | shares compounds with LYPLA1 inh | recombinant LYPLA1, FP-Rh probe fluorescence polarization | actives 69% (n = 480) | inhibition, % at 5.9 µM;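 active means mean inhibition across replicates above the hit cutoff set in the primary screen, cut at about 15% in these data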;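 further: loss of FP-Rh probe labeling of LYPLA1 seen as lower polarization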
LYPLA2 confirm: LYPLA2 (human) inhibition, confirmation counter-screen; shares compounds with LYPLA2 counter; recombinant LYPLA2, FP-Rh probe fluorescence polarization; inhibition, % at 5.9 µM; actives 72% (n = 1,100); AID 2232;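 active means mean inhibition across replicates above the hit cutoff set in the primary screen, cut at about 26% in these data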;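 further: blocked labeling of the enzyme by serine hydrolase FP-Rh probe lowers polarization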
PREPL confirm: confirmation of human PREPL enzyme inhibitors; inhibition, % at 5.96 µM; recombinant PREPL, fluorescence polarization activity probe; shares compounds with PREPL inh; AID 2803; actives 67% (n = 2,000)
Hits are given with their value. Unless noted, no stated cut-off is given here; in the data, active means inhibition above about 43%; inactive means the rest.

Screening CCSc1ncc(C#N)c(N)n1 returned LYPLA2 counter inactive, LYPLA1 inh inactive, PREPL inh inactive, proCasp7 act inactive and procasp3 activ inactive.
`COc1ccc(C2Nc3ccccc3C(=O)N2NS(C)(=O)=O)c(OC)c1` (stereo not given) gave LYPLA2 counter inactive, LYPLA1 inh inactive, PREPL inh inactive, proCasp7 act inactive and procasp3 activ inactive.
`Cn1nc(-c2ccc(Cl)cc2)nc2c(=O)n(C)c(=O)nc1-2` gave LYPLA2 counter 90, LYPLA1 inh 85, PREPL inh 44, proCasp7 act inactive, procasp3 activ inactive, LYPLA1 conf 85, LYPLA2 confirm 89 and PREPL confirm 60.
`Cn1c(=O)cc2c3c(c(N4CCCCC4)ccc31)C(=O)c1ccccc1-2` gave LYPLA2 counter 38, LYPLA1 inh 28, PREPL inh 55, proCasp7 act inactive, procasp3 activ inactive, LYPLA1 conf 20, LYPLA2 confirm 28 and PREPL confirm 57.
For COc1ccc(OC)c(-c2c3cc(O)c(=O)cc-3oc3cc(O)c(O)cc23)c1 the results were LYPLA2 counter 77, LYPLA1 inh 85, PREPL inh 78, proCasp7 act inactive, procasp3 activ inactive, LYPLA1 conf inactive, LYPLA2 confirm inactive and PREPL confirm 77.
For O=C(CN1CCN(c2ccccn2)CC1)Nc1cc(C(F)(F)F)ccc1Cl the results were LYPLA2 counter inactive, LYPLA1 inh 54, PREPL inh 47, proCasp7 act inactive, procasp3 activ inactive, LYPLA1 conf 55 and PREPL confirm inactive.
For CCOc1ccc2nc3cc(NCc4ccc(OC)cc4)ccc3c(N)c2c1 the results were LYPLA2 counter 37, LYPLA1 inh 19, PREPL inh 102, proCasp7 act inactive, procasp3 activ inactive, LYPLA1 conf inactive, LYPLA2 confirm inactive and PREPL confirm 79.
Screening O=C1N=C(N2CCOCC2)S/C1=C\c1cccs1 returned LYPLA2 counter inactive, LYPLA1 inh inactive, PREPL inh inactive, proCasp7 act inactive and procasp3 activ inactive.
Screening Cc1ccccc1NC(=O)c1ccc(C)c(S(=O)(=O)Nc2ccccn2)c1 returned LYPLA2 counter inactive, LYPLA1 inh inactive, PREPL inh inactive, proCasp7 act inactive and procasp3 activ inactive.
O=C1c2ccccc2-c2onc3c(N4CCN(CCO)CC4)cc(N4CCN(C(=O)c5ccco5)CC4)c1c23 was read as LYPLA2 counter inactive, LYPLA1 inh 17, PREPL inh 45, proCasp7 act inactive, procasp3 activ inactive, LYPLA1 conf inactive and PREPL confirm 56.
Nc1ccc2c(c1)C(=O)C(=O)c1ccccc1-2 was read as LYPLA2 counter 95, LYPLA1 inh 87, PREPL inh 61, proCasp7 act inactive, procasp3 activ inactive, LYPLA1 conf 81, LYPLA2 confirm 92 and PREPL confirm 53.
`Cc1c(CC(=O)NCCCC(=O)O)c(=O)oc2c(C)c3oc4c(c3cc12)CCCC4` gave LYPLA2 counter inactive, LYPLA1 inh inactive, PREPL inh inactive, proCasp7 act inactive and procasp3 activ inactive.
Screening Cc1cccc(N2C(=O)SC(N(C)c3ccccc3)C2=O)c1 (stereo not given) returned LYPLA2 counter inactive, LYPLA1 inh inactive, PREPL inh inactive, proCasp7 act inactive and procasp3 activ inactive.
Screening CC(=O)Oc1ccc2c(c1)Oc1cc(OC(C)=O)ccc1C21OC(=O)c2ccccc21 returned LYPLA2 counter 119, LYPLA1 inh 106, PREPL inh 95, proCasp7 act inactive, procasp3 activ inactive, LYPLA1 conf 98, LYPLA2 confirm 121 and PREPL confirm 112.
Screening Cc1cccc(NC(=O)[C@@H]2CCCN2C(=O)OC(C)(C)C)c1 returned LYPLA2 counter inactive, LYPLA1 inh inactive, PREPL inh inactive, proCasp7 act inactive and procasp3 activ inactive.
For O=C(CN1C(=O)COc2ccc(Cl)cc21)Nc1ccc2c(c1)OCCO2 the results were LYPLA2 counter inactive, LYPLA1 inh inactive, PREPL inh inactive, proCasp7 act inactive and procasp3 activ inactive.
For C=CCn1cccc(C(=O)Nc2ccc(OC)cc2OC)c1=O the results were LYPLA2 counter inactive, LYPLA1 inh inactive, PREPL inh inactive, proCasp7 act inactive and procasp3 activ inactive.
For O=C(N/N=C/c1cc(Cl)c(O)c(Cl)c1)c1cc2c(ccc3ccccc32)o1 the results were LYPLA2 counter inactive, LYPLA1 inh 24, PREPL inh 59, proCasp7 act inactive, procasp3 activ inactive, LYPLA1 conf inactive and PREPL confirm 69.
Screening CCN(CC)C(=O)c1cc2cc([N+](=O)[O-])ccc2s1 returned LYPLA2 counter inactive, LYPLA1 inh inactive, PREPL inh inactive, proCasp7 act inactive and procasp3 activ inactive.
`COC(=O)c1ccc2c(c1)NC(=O)C(N(CC(C)C)CC(C)C)S2` (stereo not given) gave LYPLA2 counter inactive, LYPLA1 inh inactive, PREPL inh inactive, proCasp7 act inactive and procasp3 activ inactive.
`COc1cc(/C=N\NC(=O)c2ccc(Cn3cc(Br)c([N+](=O)[O-])n3)o2)cc(OC)c1O` gave LYPLA2 counter inactive, LYPLA1 inh 16, PREPL inh 51, proCasp7 act inactive, procasp3 activ inactive, LYPLA1 conf inactive and PREPL confirm inactive.
For CCC1(C)Cc2c(sc(NC(=S)NC(=O)c3ccccc3)c2C#N)CO1 (stereo not given) the results were LYPLA2 counter inactive, LYPLA1 inh inactive, PREPL inh inactive, proCasp7 act inactive and procasp3 activ inactive.
Screening Cc1cc(C(=O)COc2cccc3cccnc23)c(C)n1C returned LYPLA2 counter 29, LYPLA1 inh 21, PREPL inh 65, proCasp7 act inactive, procasp3 activ inactive, LYPLA1 conf inactive, LYPLA2 confirm inactive and PREPL confirm inactive.
Screening O=C(c1ccccc1)c1cc([N+](=O)[O-])ccc1N1CCCC1 returned LYPLA2 counter inactive, LYPLA1 inh inactive, PREPL inh inactive, proCasp7 act inactive and procasp3 activ inactive.
`Nc1cc(C(=O)O)c(N)c2c1C(=O)c1ccccc1C2=O` gave LYPLA2 counter 53, LYPLA1 inh 36, PREPL inh 84, proCasp7 act inactive, procasp3 activ inactive, LYPLA1 conf 31, LYPLA2 confirm 45 and PREPL confirm 72.
Screening CC(C(=O)NC1C=CS(=O)(=O)C1)N1C(=O)/C(=C\c2ccccc2)SC1=S (stereo not given) returned LYPLA2 counter inactive, LYPLA1 inh inactive, PREPL inh inactive, proCasp7 act inactive and procasp3 activ inactive.
